The test system of data set [1] is LNCaP. The data set can be described thus: Cellular uptake in proliferating human LNCAP cells expressing androgen receptor assessed as [125I]UdR retention per cell at 1 to 4 uCi/mL after 24 hrs by gamma counting. In kind it is ADME, cell-based. The method, boiled down:
(§1)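 Proliferating LNCaP monolayers exposed 24 h to a range of radioligand concentrations; whole-cell uptake measured.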

The nature of data set [2]: Stability in human OVCAR-3 cells expressing androgen receptor assessed as half life at 0.01 to 5 uCi/mL by silica gel instant thin layer chromatography. Format: ADME, cell-based.
A short description of data set [3]: Ratio of drug level in tumor to liver in athymic NCr mouse xenografted with human OVCAR-3 cells at 180 uCi, ip administered 9 days after tumor implantation as six fractionated doses every 4 days measured after 24 hrs by gamma counting. In kind it is ADME, organism-based. The note with it: in vivo.
Data set [4] can be described thus: Ratio of drug level in tumor to uterus in athymic NCr mouse xenografted with human OVCAR-3 cells at 180 uCi, ip administered 9 days after tumor implantation as six fractionated doses every 4 days measured after 1.5 hrs by gamma counting. Format: ADME, organism-based. The note with it: in vivo. On the technique in general: A xenograft is tissue or cells of one species grown in another, often human tumour cells in immunodeficient mice.

Data set [5] can be described thus: Chemical stability in RPMI-1640 serum-free medium assessed as half life at 12.2 uCi by HPLC analysis. In kind it is physicochemical.
Data set [6] relates to LNCaP. In words: Cellular uptake in proliferating human LNCAP cells expressing androgen receptor after 24 hrs by gamma counting. In kind it is ADME, cell-based. The method, boiled down: as §1
The target of a further data set is Albumin (Mus musculus, UniProt P07724). In words: Binding affinity to mouse serum albumin at 10 to 20 uCi/mL after 60 mins by size-exclusion HPLC analysis. In kind it is ADME. The conditions noted are these: isolated protein, 1 h. The method, boiled down: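 Radioiodinated compound incubated 60 min with human, rabbit or mouse serum, or with purified human SHBG. Aliquots analysed on a TSK3000 size-exclusion column: 0.1 M potassium phosphate/0.1 M Na2SO4 (1:1, pH 6.8) for 20 min, then 0–40% CH3CN over 20 min, held 30 min, 0.7 mL/min. Protein-bound versus free radioactivity read from the peaks.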
In general terms: Size exclusion chromatography separates by hydrodynamic size, large species first.

Data set [7] can be described thus: Ratio of drug level in tumor to uterus in athymic NCr mouse xenografted with human OVCAR-3 cells at 180 uCi, ip administered 9 days after tumor implantation as six fractionated doses every 4 days measured after 72 hrs by gamma counting. In kind it is ADME, organism-based. The conditions noted are these: in vivo.
Data set [8] can be described thus: Ratio of drug level in tumor to uterus in athymic NCr mouse xenografted with human OVCAR-3 cells at 180 uCi, ip administered 9 days after tumor implantation as six fractionated doses every 4 days measured after 48 hrs by gamma counting. In kind it is ADME, organism-based. The note with it: in vivo.
The nature of data set [9]: Stability in mouse serum assessed as intact compound remaining at 10 to 20 uCi/mL after 10 mins by size-exclusion HPLC analysis. Format: ADME, cell-free. The note with it: read-out: Stability. A digest of the protocol: (§2)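 The compound was incubated in mouse serum, which lacks circulating SHBG. Aliquots were analysed on size-exclusion HPLC (TSK3000; phosphate/Na2SO4 buffer, pH 6.8, then an acetonitrile gradient). Extracts were analysed by C18 reversed-phase HPLC to measure intact compound remaining over time.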

Data set [10] relates to OVCAR-3. In words: Antitumor activity against human OVCAR-3 cells xenografted in athymic NCr mouse assessed as number of nonadherent cancer cells in peritoneum at 180 uCi, ip administered 9 days after tumor implantation as six fractionated doses every 4 days measured after 2 weeks of last dose by gamma counting. In kind it is functional. The method, boiled down:
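OVCAR-3 ip xenografts in athymic mice; six fractionated ip doses every 4 days, total 180 μCi/mouse, with PBS or vehicle ip controls. Nonadherent tumor cells recovered by peritoneal lavage at necropsy, counted and pellet-weighed.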

Data set [11] can be described thus: Biodistribution in peritoneum of athymic NCr mouse xenografted with human OVCAR-3 cells at 1.12 uCi, ip after 24 hrs by gamma counting. In kind it is ADME, organism-based. The conditions noted are these: in vivo.
Data set [12] in a line: Clearance in peritoneal cavity of athymic NCr mouse xenografted with human OVCAR-3 cells assessed as half life at 1.12 uCi, ip by gamma counting. In kind it is ADME, organism-based. The note with it: in vivo. The method, boiled down:
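Peritoneal clearance measured in athymic NCr-nu/nu mice bearing intraperitoneal NIH:OVCAR-3 xenografts after an ip dose of the 125I compound. The peritoneal cavity was lavaged, and 125I was counted in the lavage and in the recovered tumor cells. Half-lives were estimated from the clearance curves.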

Data set [13] deals with OVCAR-3. The data set can be described thus: Stability in human OVCAR-3 cells expressing androgen receptor assessed as half life at 0.1 uCi/mL by silica gel instant thin layer chromatography. Format: ADME, cell-based. The method, boiled down:
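Breakdown was followed with proliferating NIH:OVCAR-3 cells grown in complete RPMI-1640 medium. The distribution of radioactive products released into the culture medium (parent compound, 125IUdR and its 3′-succinate) was measured over time. Half-life was estimated from the time course.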

For data set [14], the system named is OVCAR-3. The data set can be described thus: Cytotoxicity against human OVCAR-3 cells expressing androgen receptor assessed as cell survival at 0.01 to 5 uCi/mL after 24 hrs. In kind it is functional.
Data set [15] relates to OVCAR-3. In words: Cytotoxicity against human OVCAR-3 cells expressing androgen receptor at 5 uCi/mL after 24 hrs. Format: functional.
Data set [16] has as its system OVCAR-3. The data set can be described thus: Cellular uptake in human OVCAR-3 cells expressing androgen receptor assessed as ratio of [125I]UdR to thymidine incorporation in DNA at 1.75 uCi/mL after 24 hrs by gamma counting. In kind it is ADME, cell-based. The conditions noted are these: ovcar-3, 24 h. A digest of the protocol: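 OVCAR-3 cells treated with the radioligand; fraction of DNA thymidine replaced by 125IUdR determined after 24 h.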
Background: Uptake of a labelled nucleoside into DNA is a usual measure of proliferation.

Data set [17] is described as follows: Chemical stability in phosphate buffer saline by HPLC analysis. In kind it is physicochemical.
The subject of a further data set is Serum. In words: Stability in mouse serum assessed as time required for formation of [125I]UdR at 10 to 20 uCi/mL after 60 mins by gamma counting. In kind it is ADME, cell-free. The conditions noted are these: 1 h.
Data set [18] can be described thus: Stability in mouse serum assessed as intact compound remaining at 20 uCi after 40 mins by size-exclusion HPLC analysis. In kind it is ADME, cell-free. The conditions noted are these: read-out: Stability. A digest of the protocol:
as §2

The subject of another data set is Mus musculus. In words: Toxicity in athymic NCr mouse xenografted with human OVCAR-3 cells assessed as hematocrit level at 0.25 mCi, ip administered 31 days after tumor implantation as single bolus dose measured 55 days after implantation by gamma counting in presence of SHBG (Rvb= 51.4 +/- 1.6 %). Format: organism-based. The conditions noted are these: in vivo, 1320 h.

Data set [19] deals with OVCAR-3. In words: Antitumor activity against human OVCAR-3 cells xenografted in athymic NCr mouse assessed as solid tumor weight in peritoneum at 0.25 mCi, ip administered 31 days after tumor implantation as single bolus dose measured 55 days after implantation by gamma counting in presence of SHBG (Rvb= 1.9 +/- 0.8 g). Format: functional.
The test system of another data set is Liver. In words: Biodistribution in liver of athymic NCr mouse xenografted with human OVCAR-3 cells assessed per gram of tissue at an average 39.5 uCi/dose, ip administered 9 days after tumor implantation as six fractionated doses every 4 days measured after 2 weeks of last dose by gamma counting. In kind it is ADME, organism-based. The conditions noted are these: in vivo, 336 h. The method, boiled down: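 OVCAR-3-bearing and healthy athymic mice given fractionated ip doses on the six-dose every-4-days schedule; tissues, tumor and lavaged cells γ-counted at necropsy, %ID/g; DNA-bound 125I in cells measured as cpm/cell.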

Some results are limits rather than exact numbers.

Chain of Albumin (P07724 whole entry): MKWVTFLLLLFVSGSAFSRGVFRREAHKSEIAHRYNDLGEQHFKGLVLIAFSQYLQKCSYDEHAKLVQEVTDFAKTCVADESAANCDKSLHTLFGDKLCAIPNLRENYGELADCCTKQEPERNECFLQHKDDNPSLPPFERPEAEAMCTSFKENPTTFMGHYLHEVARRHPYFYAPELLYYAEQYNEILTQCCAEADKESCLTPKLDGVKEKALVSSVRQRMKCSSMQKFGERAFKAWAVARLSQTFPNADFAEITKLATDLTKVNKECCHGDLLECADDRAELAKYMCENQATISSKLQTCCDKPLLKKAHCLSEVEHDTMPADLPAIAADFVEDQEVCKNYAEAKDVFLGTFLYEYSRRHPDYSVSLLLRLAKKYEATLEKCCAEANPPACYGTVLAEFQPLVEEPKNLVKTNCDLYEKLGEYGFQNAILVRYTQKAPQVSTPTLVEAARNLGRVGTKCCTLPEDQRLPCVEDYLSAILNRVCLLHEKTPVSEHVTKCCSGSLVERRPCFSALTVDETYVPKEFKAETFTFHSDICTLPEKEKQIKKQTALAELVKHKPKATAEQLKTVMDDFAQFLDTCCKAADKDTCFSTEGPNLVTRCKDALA

With `C[C@]12CCC(=O)C[C@@H]1CC[C@@H]1[C@@H]2CC[C@]2(C)[C@@H](OC(=O)CCC(=O)O[C@H]3C[C@H](n4cc([125I])c(=O)[nH]c4=O)O[C@@H]3CO)CC[C@@H]12`, the Bmax in the data set with LNCaP [1] amounted to 1.4 ×10⁻⁶ pmol. Also, the half-life in data set [2] was 1440 h. The Ratio is recorded as 65 in data set [3], 1.4 in data set [4], 7.4 in data set [7] and 16.6 in data set [8]. Besides, the t1/2 in data set [5] was 54.2 h; in data set [12] it was 68 h; with OVCAR-3 [13], 3.2 h. For the same compound, the figures for the Drug uptake entry (in the data set with LNCaP [6]; in data set [11]) were “Dose-dependent effect” and above 95%, respectively. Also, the Activity entry at Albumin is “Not Active”; in the data set on OVCAR-3 [10] it was 1250000000; in the data set on OVCAR-3 [15] it was 20%. For the same compound, the remaining at 10 min in [9] is below 1.5%. Further, the Survival with OVCAR-3 [14] was determined as 95%.

As to `C[C@]12CCC(=O)C[C@@H]1CC[C@@H]1[C@@H]2CC[C@]2(C)[C@@H](OC(=O)CCC(=O)O[C@H]3C[C@H](n4cc([125I])c(=O)[nH]c4=O)O[C@@H]3COP(=O)(O)O)CC[C@@H]12`, the Ratio in the data set with OVCAR-3 [16] was found to be 0.002. The Stability entry in data set [17] was “Stable”; in the data set on Serum, below 10 min. In data set [18], the remaining at 40 min, 20 uCi was 60%. In addition, the results for the Activity in the data set on Mus musculus and with OVCAR-3 [19] were 55.2% and 1.2 g, respectively. Further, in the data set with Liver, the Drug uptake is listed as 0.017 %ID.

As usually defined, the half-life is the time needed for the level to fall by half in the phase considered.

(Values after ChEMBL document CHEMBL1155242, “Radiolabeled 5-iodo-3'-O-(17beta-succinyl-5alpha-androstan-3-one)-2'-deoxyuridine and its 5'-monophosphate for imaging and therapy of androgen receptor-positive cancers: synthesis and biological evaluation” (J Med Chem, 2009).)
